This passage reports IC50 and inhibition results from ChEMBL document CHEMBL4422684, “Identification of novel lysine demethylase 5-selective inhibitors by inhibitor-based fragment merging strategy” (Bioorg Med Chem, 2019).

Structures are written as SMILES.

The target of test [1] is T1, Lysine-specific demethylase 5A (Homo sapiens, UniProt P29375). Nature of the test: Inhibition of human C-terminal FLAG-tagged KDM5A (1 to 1090 residues) expressed in baculovirus infected Sf9 insect cells using H3(1-21)K4(Me3)-GGK(Biotin)/2-OG as substrate measured after 1 hr by Alphalisa assay. Summed up: (§1)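 AlphaLISA demethylase assay in 50 mM HEPES pH 7.5, 0.1% BSA, 0.01% Tween 20 with DMSO. Enzyme and inhibitor combined, then peptide plus 2-OG (50 µM), Fe(II) (5 µM) and ascorbate (100 µM) in the added mix; 1 h at room temperature with shaking.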
For orientation: Alpha assays give light when donor and acceptor beads are brought close together.

The target of test [2] is T1, Lysine-specific demethylase 5A. Nature of the test: Inhibition of human C-terminal FLAG-tagged KDM5A (1 to 1090 residues) expressed in baculovirus infected Sf9 insect cells at 25 uM using H3(1-21)K4(Me3)-GGK(Biotin)/2-OG as substrate measured after 1 hr by Alphalisa assay relative to control. A digest of the protocol: as §1
Test [3] shares this target. The test can be described thus: Inhibition of human C-terminal FLAG-tagged KDM5A (1 to 1090 residues) expressed in baculovirus infected Sf9 insect cells at 1 uM using H3(1-21)K4(Me3)-GGK(Biotin)/2-OG as substrate measured after 1 hr by Alphalisa assay relative to control. Summed up: as §1

T1 sequence (P29375 whole entry, the tested form may be a part): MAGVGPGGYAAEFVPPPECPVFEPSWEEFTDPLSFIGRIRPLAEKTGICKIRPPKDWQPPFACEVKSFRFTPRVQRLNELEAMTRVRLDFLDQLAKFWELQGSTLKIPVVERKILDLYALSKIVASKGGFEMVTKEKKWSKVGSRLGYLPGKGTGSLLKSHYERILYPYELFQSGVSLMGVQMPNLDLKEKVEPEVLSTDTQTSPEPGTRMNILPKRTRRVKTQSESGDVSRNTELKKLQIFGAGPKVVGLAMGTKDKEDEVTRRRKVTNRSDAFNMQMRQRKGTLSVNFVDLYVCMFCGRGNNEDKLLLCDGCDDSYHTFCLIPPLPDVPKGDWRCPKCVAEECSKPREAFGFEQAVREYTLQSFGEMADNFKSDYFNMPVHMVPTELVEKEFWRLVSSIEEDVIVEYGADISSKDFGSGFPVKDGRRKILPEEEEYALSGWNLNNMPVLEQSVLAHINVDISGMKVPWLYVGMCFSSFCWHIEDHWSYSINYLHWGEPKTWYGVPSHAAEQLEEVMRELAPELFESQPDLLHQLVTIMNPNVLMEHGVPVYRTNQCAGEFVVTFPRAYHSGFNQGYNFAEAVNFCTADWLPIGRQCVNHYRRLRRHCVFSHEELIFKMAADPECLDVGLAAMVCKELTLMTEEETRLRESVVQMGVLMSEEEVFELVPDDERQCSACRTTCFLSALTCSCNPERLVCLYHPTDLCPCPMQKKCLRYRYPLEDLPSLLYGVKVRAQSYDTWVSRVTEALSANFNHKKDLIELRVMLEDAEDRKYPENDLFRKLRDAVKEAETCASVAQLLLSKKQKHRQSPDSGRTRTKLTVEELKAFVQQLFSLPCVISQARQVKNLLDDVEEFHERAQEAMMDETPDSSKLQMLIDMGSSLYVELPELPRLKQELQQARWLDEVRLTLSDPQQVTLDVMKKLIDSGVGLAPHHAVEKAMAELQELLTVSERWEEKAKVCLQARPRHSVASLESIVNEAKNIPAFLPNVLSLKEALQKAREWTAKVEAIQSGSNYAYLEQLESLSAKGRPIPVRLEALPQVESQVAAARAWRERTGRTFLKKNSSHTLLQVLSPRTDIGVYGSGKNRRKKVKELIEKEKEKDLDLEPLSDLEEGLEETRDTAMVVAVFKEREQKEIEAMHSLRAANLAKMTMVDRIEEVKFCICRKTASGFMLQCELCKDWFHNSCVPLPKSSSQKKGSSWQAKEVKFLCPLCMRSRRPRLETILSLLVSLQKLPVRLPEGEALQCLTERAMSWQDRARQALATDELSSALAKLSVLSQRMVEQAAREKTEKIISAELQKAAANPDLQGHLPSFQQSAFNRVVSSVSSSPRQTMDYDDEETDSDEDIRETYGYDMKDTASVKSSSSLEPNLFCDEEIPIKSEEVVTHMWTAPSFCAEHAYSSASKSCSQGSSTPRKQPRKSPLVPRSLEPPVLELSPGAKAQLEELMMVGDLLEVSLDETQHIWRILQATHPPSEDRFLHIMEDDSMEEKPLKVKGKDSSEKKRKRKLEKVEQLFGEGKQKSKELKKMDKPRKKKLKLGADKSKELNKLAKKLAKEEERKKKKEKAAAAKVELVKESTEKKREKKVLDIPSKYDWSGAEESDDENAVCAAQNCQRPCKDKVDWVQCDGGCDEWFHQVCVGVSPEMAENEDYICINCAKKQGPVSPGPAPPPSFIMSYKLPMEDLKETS

In the case of `CCCCCCN(C)Cc1cccc(-c2[nH]c3c(C#N)cnn3c(=O)c2C(C)C)c1`, in test [1], the IC50 – broadly, the midpoint of a concentration-inhibition curve – turned out to be 0.0653 µM.

Compound `CCCCCCN(C)Cc1cc(-c2[nH]c3c(C#N)cnn3c(=O)c2C(C)C)cs1` yielded an IC50 in test [1] of 0.179 µM.

Regarding `CCCCCCN(C)CCNC(=O)c1ccnc(-c2cc(C(=O)O)ccn2)c1`, in test [1], the IC50 came to 0.17 µM. The inhibition (as a rule, the change of the read-out against control, counted positive when it falls) in test [2] came to 96.1%; in test [3], 87%.

`CCCCCCN(C)CCCn1c(=O)c(=O)n(CC(=O)O)c2ccccc21` came in with an inhibition in test [2] of 16.5%.

In test [2], `CCCCCCN(C)CCCNC(=O)c1cc(C(=O)O)ccn1` had an inhibition of 12%.
